Converted amounts (≈) assume the structure as drawn.

Results on 1 compound are retold here after publication PMC4142138 (European Journal of Drug Metabolism and Pharmacokinetics, 2014).

Series [1] can be described thus: In vitro pH solubility profile in Britton–Robinson buffer. It is filed as physicochemical. Particulars: pH 6, aqueous buffer, thermodynamic from solid. The procedure, abridged:
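Excess solid added to Britton–Robinson buffer at the set pH in a vial, rolled 4 h at ambient temperature. A sample was filtered by centrifugation through a 0.45 μm PVDF membrane. The clear filtrate was assayed by gradient reversed-phase HPLC on C18 (water/acetonitrile, 0.05 % TFA) with UV detection at 220 nm.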

Series [2] is classed as in vivo. Particulars: human, whole blood, po, 50 mg.
For series [3], the system named is healthy elderly subjects. In words: Safety and tolerability. Particulars: whole study. The series is classed as in vivo, human. The method in brief: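 Healthy elderly (65–80 y) male or non-childbearing female volunteers in a single-centre randomised crossover study; 20 subjects through 4 treatment periods. Each period had omeprazole 20 mg QD for 5 days and a single oral 50 mg test compound dose (fed or fasted), with washout ≥3 days. AEs, vital signs, ECGs, clinical chemistry, haematology, urinalysis and physical examination were summarised by treatment.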

The test system of series [4] is CXCR2. Particulars: read-out: IC50 for CXCL8 binding; ref GSK, data on file; cited from earlier work.
Where [5] appears, read: all treatment periods, 20 subjects.

In general, solubility refers to the dissolved amount per volume that the medium holds. In general, half-life refers to the time needed for the level to fall by half in the phase considered. A low value points to rapid decline. As usually defined, the IC50 is the concentration that gives 50% inhibition. Regarding `Cc1c(F)cccc1NC(=O)Nc1ccc(Cl)c(S(=O)(=O)[C@H]2CCCNC2)c1O` [danirixin, Danirixin], the solubility at 4 h in series [1] amounted to 3 µg/mL (≈ 6.79 µM). For the same compound, in series [2], the half-life lay within 7 to 9 h. Besides, the “serious AEs” value in series [3] is “no serious AEs”. In addition, in series [3] (setting [5]), the “subjects reporting AEs during the study” value was determined as 45% and the “subjects reporting headaches during the study” value came out at 20%. Moreover, the IC50 in series [4] was […].
